Test results: ChEMBL document CHEMBL1212854, “The structure-activity relationships of A-ring-substituted aromathecin topoisomerase I inhibitors strongly support a camptothecin-like binding mode” (2010)
The source made the active and inactive calls. The rule behind the calls is not given here.

What was measured:
[1] = target: T1, DNA topoisomerase 1 (Homo sapiens) (UniProt P11387); test: Inhibition of human recombinant Top1-mediated DNA cleavage at 0.1 to 100 uM after 20 mins relative to camptothecin; design: scale not given: the % may be the effect or the level left
T1 sequence (whole entry): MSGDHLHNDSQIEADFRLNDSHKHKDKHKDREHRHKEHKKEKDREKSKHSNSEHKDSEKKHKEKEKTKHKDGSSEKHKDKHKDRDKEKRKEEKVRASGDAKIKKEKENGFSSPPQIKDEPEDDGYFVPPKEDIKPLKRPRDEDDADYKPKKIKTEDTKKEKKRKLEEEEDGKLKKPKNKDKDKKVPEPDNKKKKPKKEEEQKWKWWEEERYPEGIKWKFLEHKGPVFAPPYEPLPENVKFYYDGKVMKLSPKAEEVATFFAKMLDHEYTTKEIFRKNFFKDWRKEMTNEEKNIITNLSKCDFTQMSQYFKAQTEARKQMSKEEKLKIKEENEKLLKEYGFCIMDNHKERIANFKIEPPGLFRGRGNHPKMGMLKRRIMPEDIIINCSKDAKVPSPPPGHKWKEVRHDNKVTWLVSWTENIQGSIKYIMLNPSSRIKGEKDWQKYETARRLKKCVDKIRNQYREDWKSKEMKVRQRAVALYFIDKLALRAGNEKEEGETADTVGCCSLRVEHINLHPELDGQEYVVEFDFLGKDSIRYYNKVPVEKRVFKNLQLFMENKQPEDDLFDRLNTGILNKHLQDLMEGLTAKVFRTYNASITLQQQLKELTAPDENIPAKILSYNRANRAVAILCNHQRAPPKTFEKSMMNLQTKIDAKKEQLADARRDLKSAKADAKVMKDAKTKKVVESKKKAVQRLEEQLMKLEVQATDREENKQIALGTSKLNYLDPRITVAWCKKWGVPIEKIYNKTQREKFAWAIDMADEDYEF
How it was run: (§1)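 Human recombinant Top1 purified from baculovirus. Substrate is a 117-bp oligonucleotide, about 2 nM, 3′-end labelled with 32P-dGTP by Klenow fill-in. Stopped with 0.5% SDS, run on 20% denaturing PAGE and phosphorimaged. Cleavage graded 0 to +++ against 1 μM camptothecin.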

[2] = system: NCI-60 human cancer cell line panel (Homo sapiens); test: Cytotoxicity against NCI-60 human cancer cell line panel (mean) at 10 uM; conditions: pooled result: one value given for 8 cell lines, strains, targets or settings, read-out: GI
HOP-62 = test: Cytotoxicity against human HOP62 cells; assay type: functional
How it was run: (§2)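 NCI 60-cell-line screen (eight solid-tumour subpanels plus leukemia). A one-dose pass at 10−5 M came first. Selected compounds were then run at five concentrations from 10−8 to 10−4 M. GI50 is the concentration giving 50% growth inhibition.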

HCT-116 = test: Cytotoxicity against human HCT116 cells; assay type: functional; how it was run: as §2
SF-539 = test: Cytotoxicity against human SF539 cells; assay type: functional; how it was run: as §2
UACC-62 = test: Cytotoxicity against human UACC62 cells; assay type: functional; how it was run: as §2
OVCAR-3 = test: Cytotoxicity against human OVCAR-3 cells; assay type: functional; how it was run: as §2
SN12C = test: Cytotoxicity against human SN12C cells; assay type: functional; how it was run: as §2
DU-145 = test: Cytotoxicity against human DU145 cells; assay type: functional; how it was run: as §2
MCF7 = test: Cytotoxicity against human MCF7 cells; assay type: functional; how it was run: as §2
[3] = target: T1, DNA topoisomerase 1 (Homo sapiens); test: Inhibition of human recombinant Top1-mediated DNA cleavage at 1 uM after 20 mins relative to camptothecin; how it was run: as §1

O=c1c2ccccc2cc2n1Cc1c-2nc2cc3c(cc2c1CCl)OCCO3
Activity [1]: 20%
inhibition of growth at 10 µM [2]: 10.3%

O=c1c2ccccc2cc2n1Cc1c-2nc2cc3c(cc2c1CNCCCn1ccnc1)OCCO3
Activity [1]: 50%
inhibition of growth at 10 µM [2]: 14.3%

Cc1cc2c(CNCCO)c3c(nc2cc1F)-c1cc2ccccc2c(=O)n1C3
GI50 (HOP-62): 11200 nM
GI50 (HCT-116): 18400 nM
GI50 (SF-539): 9230 nM
GI50 (UACC-62): 14200 nM
GI50 (OVCAR-3): 16800 nM
GI50 (SN12C): 20200 nM
GI50 (DU-145): 12200 nM
GI50 (MCF7): 1620 nM
Activity [1]: 50%
inhibition of growth at 10 µM [2]: > 25%

COc1cc2nc3c(c(CN4CC[C@H](O)C4)c2cc1OC)Cn1c-3cc2ccccc2c1=O
Activity [1]: inactive
inhibition of growth at 10 µM [2]: 14.2%

CC[C@@]1(O)C(=O)OCc2c1cc1n(c2=O)Cc2cc3ccccc3nc2-1 [CAMPTOTHECIN]
GI50 (HOP-62): 10 nM
GI50 (HCT-116): 30 nM
GI50 (SF-539): 10 nM
GI50 (UACC-62): 10 nM
GI50 (SN12C): 20 nM
GI50 (DU-145): 10 nM
GI50 (MCF7): 10 nM
Activity [3]: Active

O=c1c2ccccc2cc2n1Cc1c-2nc2cc(Cl)ccc2c1CN1CC[C@H](O)C1
Activity [1]: 20%
inhibition of growth at 10 µM [2]: < 15%

Cc1cc2c(CN3CC[C@H](O)C3)c3c(nc2cc1F)-c1cc2ccccc2c(=O)n1C3
Activity [1]: 50%
inhibition of growth at 10 µM [2]: > 25%

CN1CCN(Cc2c3c(nc4cc5c(cc24)OCCO5)-c2cc4ccccc4c(=O)n2C3)CC1
Activity [1]: 50%
inhibition of growth at 10 µM [2]: 23%

O=c1c2ccccc2cc2n1Cc1c-2nc2cc3c(cc2c1CNCCCN1CCOCC1)OCCO3
Activity [1]: 50%
inhibition of growth at 10 µM [2]: 10.8%

O=c1c2ccccc2cc2n1Cc1c-2nc2cc(Cl)ccc2c1CNCCCn1ccnc1
GI50 (HOP-62): 2000 nM
GI50 (HCT-116): 1820 nM
GI50 (SF-539): 1860 nM
GI50 (UACC-62): 1910 nM
GI50 (OVCAR-3): 2040 nM
GI50 (SN12C): 2090 nM
GI50 (MCF7): 1660 nM
Activity [1]: 20%
inhibition of growth at 10 µM [2]: > 15%

CN(C)CCCc1c2c(nc3cc4c(cc13)OCCO4)-c1cc3ccccc3c(=O)n1C2
Activity [1]: 75%
inhibition of growth at 10 µM [2]: 19%

O=c1c2ccccc2cc2n1Cc1c-2nc2cc(Cl)ccc2c1Cn1ccnc1
Activity [1]: 0%
inhibition of growth at 10 µM [2]: < 15%

COc1cc2c3c(n(CCCNCCO)c(=O)c2cc1OC)-c1cc2c(cc1C3=O)OCO2 [LMP-744]
GI50 (HOP-62): 20 nM
GI50 (HCT-116): 100 nM
GI50 (SF-539): 40 nM
GI50 (UACC-62): 30 nM
GI50 (OVCAR-3): 500 nM
GI50 (SN12C): < 10 nM
GI50 (DU-145): < 10 nM
GI50 (MCF7): < 10 nM
Activity [3]: Active

O=c1c2ccccc2cc2n1Cc1c-2nc2ccc(Cl)cc2c1CNCCCn1ccnc1
Activity [1]: 50%
inhibition of growth at 10 µM [2]: 30%
